Measured values published in ChEMBL document CHEMBL4477237, “Structure-Based Design of β5c Selective Inhibitors of Human Constitutive Proteasomes” (J Med Chem, 2016).

Legend:
[1] = target: T1, Proteasome Macropain subunit MB1 (Homo sapiens, UniProt P28074); assay: (§1) Inhibition of catalytic activity of constitutive proteasome 20s subunit beta5 in human Raji cells incubated for 1 hr by BODIPY(TMR)-NC-005-VS probe based competitive activity based protein profiling assay; format: cell-based
T1 sequence (P28074 whole entry): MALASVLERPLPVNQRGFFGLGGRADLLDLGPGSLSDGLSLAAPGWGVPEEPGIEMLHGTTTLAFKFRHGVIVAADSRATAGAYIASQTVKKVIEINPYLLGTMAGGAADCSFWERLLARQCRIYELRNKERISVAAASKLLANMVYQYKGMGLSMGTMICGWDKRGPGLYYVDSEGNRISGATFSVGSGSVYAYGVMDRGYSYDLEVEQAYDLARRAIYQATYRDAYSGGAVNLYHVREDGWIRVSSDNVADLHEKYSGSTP

[2] = target: T2, Proteasome Macropain subunit MB1 (Homo sapiens) (UniProt P28074); assay: Inhibition of catalytic activity of constitutive proteasome 20s subunit beta5 in human Raji cells assessed as residual activity at 0.01 uM incubated for 1 hr by BODIPY(TMR)-NC-005-VS probe based activity based protein profiling assay relative to control; format: cell-based
T2 sequence (whole entry): T1 sequence (P28074 whole entry)
How it was run: (§2)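 Initial screen in Raji cell extracts. Inhibitor at 0.01, 0.1, 1.0 and 10.0 µM final for 1 h at 37 °C, then ABP cocktail 1 h. In-gel fluorescence of β5c/β5i bands normalized to mock-treated extract, giving residual activity. Run once. IC50s from this screen feed the β5i/β5c ratio.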

[3] = target: Proteasome subunit beta type-8 (β5i, LMP7) (Homo sapiens) (UniProt P28062); assay: Inhibition of catalytic activity of immunoproteasome 20s subunit beta5 in human Raji cells assessed as residual activity at 0.01 uM incubated for 1 hr by BODIPY(TMR)-NC-005-VS probe based competitive activity based protein profiling assay relative to control
Homo sapiens = organism: Homo sapiens; assay: Selectivity ratio of IC50 for immunoproteasome 20s subunit beta5 in human Raji cells to IC50 for constitutive proteasome 20s subunit beta5 in human Raji cells; format: cell-based; how it was run: as §2
[4] = target: T2, Proteasome Macropain subunit MB1 (Homo sapiens); assay: as §1; format: cell-based
[5] = target: Proteasome subunit beta type-9 (β1i, LMP2) (Homo sapiens) (UniProt P28065); assay: Inhibition of catalytic activity of immunoproteasome 20s subunit beta1 in human Raji cells incubated for 1 hr by Cy5-NC-001 probe based competitive activity based protein profiling assay
[6] = target: T3, Proteasome component C5 (Homo sapiens) (UniProt P20618); assay: Inhibition of catalytic activity of constitutive proteasome 20s subunit beta1 in human Raji cells incubated for 1 hr by Cy5-NC-001 probe based competitive activity based protein profiling assay; format: cell-based
T3 sequence (whole entry): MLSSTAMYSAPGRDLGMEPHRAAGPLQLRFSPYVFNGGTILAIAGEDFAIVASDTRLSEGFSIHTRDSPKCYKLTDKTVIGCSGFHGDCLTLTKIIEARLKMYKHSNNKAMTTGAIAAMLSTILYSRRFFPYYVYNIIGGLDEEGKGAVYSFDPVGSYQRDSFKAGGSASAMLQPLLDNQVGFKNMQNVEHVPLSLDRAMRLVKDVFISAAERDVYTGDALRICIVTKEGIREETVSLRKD

[7] = target: Proteasome subunit beta type-8 (β5i, LMP7) (Homo sapiens) (UniProt P28062); assay: Inhibition of catalytic activity of immunoproteasome 20s subunit beta5 in human Raji cells incubated for 1 hr by BODIPY(TMR)-NC-005-VS probe based competitive activity based protein profiling assay
[8] = target: Proteasome Macropain subunit (Homo sapiens) (UniProt P49721); assay: Inhibition of catalytic activity of constitutive proteasome 20s subunit beta2 in human Raji cells incubated for 1 hr by BODIPY(FL)-LU-112 probe based competitive activity based protein profiling assay; format: cell-based

| Structure (SMILES) | IC50 [1] [nM] | Activity [2] [%] | Ratio IC50 (Homo sapiens) | other results |
| --- | --- | --- | --- | --- |
| Cc1ccc(C[C@H](NC(=O)[C@H](Cc2ccccc2)N=[N+]=[N-])C(=O)N[C@@H](Cc2ccccc2)C(=O)N[C@@H](CC(C)C)C(=O)[C@@]2(C)CO2)cc1 | < 10 | 6 |  | Activity [3]: 15% |
| C[C@H](NC(=O)[C@H](Cc1ccccc1)NC(=O)[C@H](CC1CCC(C2CCCCC2)CC1)NC(=O)CN1CCOCC1)C(=O)[C@@]1(C)CO1 (some centres undefined) | 1230 |  | > 8 |  |
| COc1ccc(C[C@H](NC(=O)[C@H](Cc2cccc3ccccc23)NC(=O)CN2CCOCC2)C(=O)N[C@@H](CC(C)C)C(=O)[C@@]2(C)CO2)cc1 | < 10 | 30 |  | Activity [3]: 36% |
| CC(C)C[C@H](NC(=O)[C@H](Cc1ccccc1)NC(=O)[C@@H](NC(=O)[C@H](Cc1ccccc1)N=[N+]=[N-])C1CCCCC1)C(=O)[C@@]1(C)CO1 | 33 |  | 2 |  |
| CC(C)C[C@H](NC(=O)[C@H](Cc1ccccc1)NC(=O)[C@H](CC(C)(C)C)NC(=O)[C@H](Cc1ccccc1)N=[N+]=[N-])C(=O)[C@@]1(C)CO1 | 18 |  | 4 |  |
| CC(C)C[C@H](NC(=O)[C@H](Cc1ccccc1)NC(=O)[C@H](CC1CCCC2CCCCC21)NC(=O)[C@H](Cc1ccccc1)N=[N+]=[N-])C(=O)[C@@]1(C)CO1 (some centres undefined) | < 10 | 40 | > 1.5 |  |
| COc1ccc(C[C@H](NC(=O)[C@H](Cc2ccc(-c3ccccc3)cc2)NC(=O)CN2CCOCC2)C(=O)N[C@@H](CC(C)C)C(=O)[C@@]2(C)CO2)cc1 | < 10 | 23 |  | Activity [3]: 44% |
| CC(C)C[C@H](NC(=O)[C@H](Cc1ccccc1)NC(=O)[C@H](CC1CCC(C2CCCCC2)CC1)NC(=O)[C@H](Cc1ccccc1)N=[N+]=[N-])C(=O)[C@@]1(C)CO1 (some centres undefined) | 17 to 19 |  |  | pIC50(app) [4]: 7.77; pIC50(app) [5]: < 4; pIC50(app) [6]: < 4; pIC50(app) [7]: 6.36 |
| CC(C)C[C@H](NC(=O)[C@H](Cc1ccccc1)NC(=O)[C@H](Cc1ccc(-c2ccccc2)cc1)NC(=O)[C@H](Cc1ccccc1)N=[N+]=[N-])C(=O)[C@@]1(C)CO1 | < 10 | 9 |  | Activity [3]: 28% |
| CC(C)C[C@H](NC(=O)[C@H](Cc1ccccc1)NC(=O)[C@H](CC1CC2CCC1C2)NC(=O)[C@H](Cc1ccccc1)N=[N+]=[N-])C(=O)[C@@]1(C)CO1 (some centres undefined) | < 10 | 24 | > 3 |  |
| COC1CCC(C[C@H](NC(=O)[C@H](Cc2ccccc2)N=[N+]=[N-])C(=O)N[C@@H](Cc2ccccc2)C(=O)N[C@@H](CC(C)C)C(=O)[C@@]2(C)CO2)CC1 (some centres undefined) | 2.1 |  |  | pIC50(app) [4]: 8.68; pIC50(app) [8]: 7.18; pIC50(app) [5]: 6.05; pIC50(app) [6]: < 4; pIC50(app) [7]: 7.67 |
| C[C@H](NC(=O)[C@H](Cc1ccccc1)NC(=O)[C@H](CC1CCC(C2CCCCC2)CC1)NC(=O)[C@H](Cc1ccccc1)N=[N+]=[N-])C(=O)[C@@]1(C)CO1 (some centres undefined) | 20 to 74.7 |  |  | pIC50(app) [4]: 7.13; pIC50(app) [5]: < 4; pIC50(app) [6]: < 4; pIC50(app) [7]: 4.78 |
| CC(C)C[C@H](NC(=O)[C@H](Cc1ccccc1)NC(=O)[C@H](CCC1CCCCC1)NC(=O)[C@H](Cc1ccccc1)N=[N+]=[N-])C(=O)[C@@]1(C)CO1 | 36 |  | 1 |  |
| C[C@H](NC(=O)[C@H](Cc1ccccc1)NC(=O)[C@H](Cc1ccc(-c2ccccc2)cc1)NC(=O)[C@H](Cc1ccccc1)N=[N+]=[N-])C(=O)[C@@]1(C)CO1 | < 10 |  | > 13 |  |
| CC(C)C[C@H](NC(=O)[C@H](Cc1ccccc1)NC(=O)[C@H](CCc1ccccc1)NC(=O)[C@H](Cc1ccccc1)N=[N+]=[N-])C(=O)[C@@]1(C)CO1 | 3 |  |  | pIC50(app) [4]: 8.53; pIC50(app) [8]: 7.22; pIC50(app) [5]: 6.79; pIC50(app) [6]: < 4; pIC50(app) [7]: 8.29 |
| C[C@H](NC(=O)[C@H](Cc1ccccc1)NC(=O)[C@H](CC1CCCCC1)NC(=O)[C@H](Cc1ccccc1)N=[N+]=[N-])C(=O)[C@@]1(C)CO1 | 57 |  | > 175 |  |
| CC(C)C[C@H](NC(=O)[C@H](Cc1ccccc1)NC(=O)[C@H](Cc1ccc2ccccc2c1)NC(=O)[C@H](Cc1ccccc1)N=[N+]=[N-])C(=O)[C@@]1(C)CO1 | < 10 | 14 |  | Activity [3]: 49% |

| Structure (SMILES) | IC50 [1] [nM] | Activity [2] [%] | Ratio IC50 (Homo sapiens) | other results |
| --- | --- | --- | --- | --- |
| COc1ccc(C[C@H](NC(=O)[C@H](CC23CC4CC(CC(C4)C2)C3)NC(=O)CN2CCOCC2)C(=O)N[C@@H](C)C(=O)[C@@]2(C)CO2)cc1 | 853 |  | > 12 |  |
| C[C@H](NC(=O)[C@H](Cc1ccccc1)NC(=O)[C@H](C[C@H]1CC[C@@H](c2ccccc2)CC1)NC(=O)[C@H](Cc1ccccc1)N=[N+]=[N-])C(=O)[C@@]1(C)CO1 | 71 |  | 165 |  |
| COc1ccc(C[C@H](NC(=O)[C@H](CC2CCCCC2)NC(=O)CN2CCOCC2)C(=O)N[C@@H](CC(C)C)C(=O)[C@@]2(C)CO2)cc1 | 119 |  | 2 |  |
| COc1ccc(C[C@H](NC(=O)[C@H](Cc2ccccc2)N=[N+]=[N-])C(=O)N[C@@H](Cc2ccccc2)C(=O)N[C@@H](CC(C)C)C(=O)[C@@]2(C)CO2)cc1 | 2.1 |  |  | pIC50(app) [4]: 8.68; pIC50(app) [8]: 6.95; pIC50(app) [5]: 6.88; pIC50(app) [6]: 6.75; pIC50(app) [7]: 8.11 |
| CC(C)C[C@H](NC(=O)[C@H](Cc1ccccc1)NC(=O)[C@H](Cc1c[nH]c2ccccc12)NC(=O)[C@H](Cc1ccccc1)N=[N+]=[N-])C(=O)[C@@]1(C)CO1 | < 10 | 16 |  | Activity [3]: 49% |
| COc1ccc(C[C@H](NC(=O)[C@H](CC23CC4CC(CC(C4)C2)C3)NC(=O)CN2CCOCC2)C(=O)N[C@@H](CC(C)C)C(=O)[C@@]2(C)CO2)cc1 | 853 |  | 1 |  |
| CC1=C(C(=O)N[C@H](C)C(=O)N[C@@H](Cc2c[nH]c3ccccc23)C(=O)N[C@@H](CC2CCCCC2)C(=O)[C@@]2(C)CO2)Cc2ccccc21 | > 1000 |  |  |  |
| COc1ccc(C[C@H](NC(=O)[C@H](Cc2ccc3ccccc3c2)NC(=O)CN2CCOCC2)C(=O)N[C@@H](CC(C)C)C(=O)[C@@]2(C)CO2)cc1 | < 10 | 9 |  | Activity [3]: 23% |
| CC(C)C[C@H](NC(=O)[C@H](Cc1ccccc1)NC(=O)[C@@H](NC(=O)[C@H](Cc1ccccc1)N=[N+]=[N-])c1ccccc1)C(=O)[C@@]1(C)CO1 | < 10 | 44 |  | Activity [3]: 56% |
| CC(C)C[C@H](NC(=O)[C@H](Cc1ccccc1)NC(=O)[C@H](CC1CCCCC1)NC(=O)[C@H](Cc1ccccc1)N=[N+]=[N-])C(=O)[C@@]1(C)CO1 | < 10 |  | > 5 |  |
| CC(C)C[C@H](NC(=O)[C@H](Cc1ccccc1)NC(=O)[C@H](CC1CCC2CCCCC2C1)NC(=O)[C@H](Cc1ccccc1)N=[N+]=[N-])C(=O)[C@@]1(C)CO1 (some centres undefined) | < 10 | 36 | > 2.5 |  |
| C[C@H](NC(=O)[C@H](Cc1ccccc1)NC(=O)[C@H](C[C@H]1CC[C@@H](C2CCCCC2)CC1)NC(=O)[C@H](Cc1ccccc1)N=[N+]=[N-])C(=O)[C@@]1(C)CO1 | 710 |  |  |  |
| C[C@H](NC(=O)[C@H](Cc1ccccc1)NC(=O)[C@@H](NC(=O)[C@H](Cc1ccccc1)N=[N+]=[N-])[C@H](C)OC(C)(C)C)C(=O)[C@@]1(C)CO1 | > 10000 |  |  |  |
| C[C@H](NC(=O)[C@H](Cc1ccccc1)NC(=O)[C@H](C[C@H]1CC[C@H](c2ccccc2)CC1)NC(=O)[C@H](Cc1ccccc1)N=[N+]=[N-])C(=O)[C@@]1(C)CO1 | 3.8 |  | 2250 |  |
| CC(C)C[C@H](NC(=O)[C@H](Cc1ccccc1)NC(=O)[C@H](Cc1ccccc1)NC(=O)[C@H](Cc1ccccc1)N=[N+]=[N-])C(=O)[C@@]1(C)CO1 |  |  |  | pIC50(app) [8]: 7.18; pIC50(app) [5]: 6.91; pIC50(app) [6]: < 4 |
| CC(C)C[C@H](NC(=O)[C@H](Cc1ccccc1)NC(=O)[C@H](Cc1cccc2ccccc12)NC(=O)[C@H](Cc1ccccc1)N=[N+]=[N-])C(=O)[C@@]1(C)CO1 | < 10 | 12 |  | Activity [3]: 28% |
